Experimental data as given in ChEMBL document CHEMBL1150393, “Evaluation of radiolabeled (hetero)aromatic analogues of N-(2-diethylaminoethyl)-4-iodobenzamide for imaging and targeted radionuclide therapy of melanoma” (J Med Chem, 2008).

Key:
Conditions in all cases: in vivo
[1] = Biodistribution in Stomach content of C57BL/6 mouse bearing mouse B16-F0 cells at 0.74 to 0.92 MBq, iv after 6 hrs; format: ADME, organism-based
How it was run: (§1)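 Male C57BL6 mice with s.c. left-flank B16-F0 melanoma (5 × 10⁵ cells in PBS). Two mice per time point frozen in liquid nitrogen after CO₂ sacrifice. Eight 40 µm whole-body cryosections per mouse read by multiwire proportional counter. cpm/mm² converted to kBq/g and expressed as %ID/g.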

Spleen [2] = assay: Biodistribution in spleen of C57BL/6 mouse bearing mouse B16-F0 cells at 0.74 to 0.92 MBq, iv after 6 hrs; format: ADME, organism-based
How it was run: (§2)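 [¹²⁵I]-labelled compound given iv by tail vein (0.1 µmol per mouse) to male C57BL6 mice bearing s.c. B16-F0 flank tumours (5 × 10⁵ cells in PBS). Two mice per time point were killed by CO₂, frozen in liquid nitrogen and cut into 40 µm cryosections, eight slices per mouse. Slice radioactivity was read on a multiwire proportional counter, converted to kBq/g and reported as %ID/g.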

[3] = Ratio of drug level in tumor to liver of C57BL/6 mouse bearing mouse B16-F0 cells at 0.74 to 0.92 MBq, iv after 3 hrs; format: ADME, organism-based
How it was run: (§3)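 Tumour and organ radioactive concentrations came from whole-body cryosection counting (40 µm slices, eight per mouse, two mice per time) after tail-vein injection of the [¹²⁵I]-labelled compound (0.1 µmol) into male C57BL6 mice bearing s.c. B16-F0 melanoma. Each value is the ratio of the tumour concentration to the organ concentration.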

[4] = Ratio of drug level in tumor to liver of C57BL/6 mouse bearing mouse B16-F0 cells at 0.74 to 0.92 MBq, iv after 6 hrs; format: ADME, organism-based; how it was run: as §3
[5] = Biodistribution in tumor of C57BL/6 mouse bearing mouse B16-F0 cells at 0.74 to 0.92 MBq, iv after 3 hrs; format: ADME, organism-based, Neoplasm; how it was run: as §2
[6] = Biodistribution in uvea of C57BL/6 mouse bearing mouse B16-F0 cells at 0.74 to 0.92 MBq, iv after 6 hrs; format: ADME, organism-based, Uveal tract; how it was run: as §2
[7] = Biodistribution in uvea of C57BL/6 mouse bearing mouse B16-F0 cells at 0.74 to 0.92 MBq, iv after 72 hrs; format: ADME, organism-based, Uveal tract; how it was run: as §2
[8] = Ratio of drug level in tumor to liver of C57BL/6 mouse bearing mouse B16-F0 cells at 0.74 to 0.92 MBq, iv after 1 hr; format: ADME, organism-based; how it was run: as §3
Spleen [9] = assay: Biodistribution in spleen of C57BL/6 mouse bearing mouse B16-F0 cells at 0.74 to 0.92 MBq, iv after 3 hrs; format: ADME, organism-based; how it was run: as §2
[10] = Ratio of drug level in tumor to lung of C57BL/6 mouse bearing mouse B16-F0 cells at 0.74 to 0.92 MBq, iv after 6 hrs; format: ADME, organism-based; how it was run: as §3
Pancreas = assay: Biodistribution in pancreas of C57BL/6 mouse bearing mouse B16-F0 cells at 0.74 to 0.92 MBq, iv after 1 hr; format: ADME, organism-based; how it was run: as §1
[11] = Drug excretion in mouse B16-F0 cells bearing C57BL/6 mouse urine at 0.74 to 0.92 MBq, iv after 72 hrs; format: ADME, organism-based
How it was run: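 Urine was collected from two B16-F0 tumour-bearing C57BL6 mice for up to 72 h after iv tail-vein injection of the [¹²⁵I]-labelled compound (0.1 µmol). Samples were counted to give cumulative urinary excretion as %ID.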

Liver [12] = assay: Biodistribution in liver of C57BL/6 mouse bearing mouse B16-F0 cells at 0.74 to 0.92 MBq, iv after 6 hrs; format: ADME, organism-based; how it was run: as §1
[13] = Biodistribution in Stomach content of C57BL/6 mouse bearing mouse B16-F0 cells at 0.74 to 0.92 MBq, iv after 1 hr; format: ADME, organism-based; how it was run: as §1
[14] = Biodistribution in tumor of C57BL/6 mouse bearing mouse B16-F0 cells at 0.74 to 0.92 MBq, iv after 24 hrs; format: ADME, organism-based, Neoplasm; how it was run: as §2
Blood [15] = assay: Biodistribution in blood of C57BL/6 mouse bearing mouse B16-F0 cells at 0.74 to 0.92 MBq, iv after 1 hr; format: ADME, organism-based; how it was run: as §1
[16] = Biodistribution in Stomach content of C57BL/6 mouse bearing mouse B16-F0 cells at 0.74 to 0.92 MBq, iv after 3 hrs; format: ADME, organism-based; how it was run: as §1
[17] = Biodistribution in uvea of C57BL/6 mouse bearing mouse B16-F0 cells at 0.74 to 0.92 MBq, iv after 1 hr; format: ADME, organism-based, Uveal tract; how it was run: as §2
Liver [18] = assay: Biodistribution in liver of C57BL/6 mouse bearing mouse B16-F0 cells at 0.74 to 0.92 MBq, iv after 3 hrs; format: ADME, organism-based; how it was run: as §1
[19] = Biodistribution in tumor of C57BL/6 mouse bearing mouse B16-F0 cells at 0.74 to 0.92 MBq, iv after 6 hrs; format: ADME, organism-based, Neoplasm; how it was run: as §2
Thyroid gland [20] = assay: Biodistribution in thyroid of C57BL/6 mouse bearing mouse B16-F0 cells at 0.74 to 0.92 MBq, iv after 3 hrs; format: ADME, organism-based; how it was run: as §2
Lung [21] = assay: Biodistribution in lung of C57BL/6 mouse bearing mouse B16-F0 cells at 0.74 to 0.92 MBq, iv after 1 hr; format: ADME, organism-based; how it was run: as §1
[22] = Biodistribution in intestinal content of C57BL/6 mouse bearing mouse B16-F0 cells at 0.74 to 0.92 MBq, iv after 3 hrs; format: ADME, organism-based; how it was run: as §1
Lung [23] = assay: Biodistribution in lung of C57BL/6 mouse bearing mouse B16-F0 cells at 0.74 to 0.92 MBq, iv after 6 hrs; format: ADME, organism-based; how it was run: as §1
Liver [24] = assay: Biodistribution in liver of C57BL/6 mouse bearing mouse B16-F0 cells at 0.74 to 0.92 MBq, iv after 24 hrs; format: ADME, organism-based; how it was run: as §1
Muscle tissue [25] = assay: Biodistribution in muscle of C57BL/6 mouse bearing mouse B16-F0 cells at 0.74 to 0.92 MBq, iv after 3 hrs; format: ADME, organism-based; how it was run: as §1
Kidney = assay: Biodistribution in kidney of C57BL/6 mouse bearing mouse B16-F0 cells at 0.74 to 0.92 MBq, iv after 6 hrs; format: ADME, organism-based; how it was run: as §1
Muscle tissue [26] = assay: Biodistribution in muscle of C57BL/6 mouse bearing mouse B16-F0 cells at 0.74 to 0.92 MBq, iv after 6 hrs; format: ADME, organism-based; how it was run: as §1
Thyroid gland [27] = assay: Biodistribution in thyroid of C57BL/6 mouse bearing mouse B16-F0 cells at 0.74 to 0.92 MBq, iv after 6 hrs; format: ADME, organism-based; how it was run: as §2
Blood [28] = assay: Biodistribution in blood of C57BL/6 mouse bearing mouse B16-F0 cells at 0.74 to 0.92 MBq, iv after 3 hrs; format: ADME, organism-based; how it was run: as §1
[29] = Ratio of drug level in tumor to brain of C57BL/6 mouse bearing mouse B16-F0 cells at 0.74 to 0.92 MBq, iv after 1 hr; format: ADME, organism-based; how it was run: as §3
[30] = Ratio of drug level in tumor to liver of C57BL/6 mouse bearing mouse B16-F0 cells at 0.74 to 0.92 MBq, iv after 24 hrs; format: ADME, organism-based; how it was run: as §3
[31] = Biodistribution in Stomach content of C57BL/6 mouse bearing mouse B16-F0 cells at 0.74 to 0.92 MBq, iv after 24 hrs; format: ADME, organism-based; how it was run: as §1

CCN(CC)CCNC(=O)c1c[nH]c2ccc([125I])cc2c1=O.Cl.Cl
Drug uptake [1]: 22.27 % ID/g | Drug uptake (Spleen [2]): 0.26 % ID/g | Ratio [3]: 2.2 | Ratio [4]: 18.16 | Drug uptake [5]: 4.1 % ID/g | Drug uptake [6]: 5.18 % ID/g | Drug uptake [7]: 6.79 % ID/g | Ratio [8]: 0.91 | Drug uptake (Spleen [9]): 0.28 % ID/g | Ratio [10]: 38.73 | Drug uptake (Pancreas): 5.74 % ID/g | Activity [11]: 23.8% | Drug uptake (Liver [12]): 0.32 % ID/g | Drug uptake [13]: 12.74 % ID/g | Drug uptake [14]: 2.7 % ID/g | Drug uptake (Blood [15]): 0.42 % ID/g | Drug uptake [16]: 9.93 % ID/g | Drug uptake [17]: 5.12 % ID/g | Drug uptake (Liver [18]): 1.84 % ID/g | Drug uptake [19]: 5.8 % ID/g | Drug uptake (Thyroid gland [20]): 4.33 % ID/g | Drug uptake (Lung [21]): 2.06 % ID/g | Drug uptake [22]: 90.12 % ID/g | Drug uptake (Lung [23]): 0.15 % ID/g | Drug uptake (Liver [24]): 0.07 % ID/g | Drug uptake (Muscle tissue [25]): 0.13 % ID/g | Drug uptake (Kidney): 0.2 % ID/g | Drug uptake (Muscle tissue [26]): 0.01 % ID/g | Drug uptake (Thyroid gland [27]): 8.55 % ID/g | Drug uptake (Blood [28]): 0.23 % ID/g | Ratio [29]: 67 | Ratio [30]: 39.14 | Drug uptake [31]: 0.13 % ID/g
